This is an account of results in ChEMBL document CHEMBL1212759, “Antifungal activity of colistin against mucorales species in vitro and in a murine model of Rhizopus oryzae pulmonary infection” (Antimicrob Agents Chemother, 2010).

Common to all, as to assay type: functional, organism-based
Assay [1] deals with Rhizopus arrhizus. The assay can be described thus: Fungicidal activity against Rhizopus oryzae 5799 at 2 ug/ml after 6 hrs by DiBAC staining. The method, boiled down: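 Spores were grown to mycelia in RPMI 1640 plus 0.15% Junlon, shaken 18 h at 37°C. Mycelia were pelleted and exposed 6 h at 37°C with shaking to colistin (two levels), amphotericin B 2 μg/ml, or drug-free medium. They were washed in MOPS pH 7, stained with DiBAC 2 μg/ml for 1 h in the dark at ambient temperature, and imaged by fluorescence microscopy with an FITC filter.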

The test system of assay [2] is Rhizopus arrhizus. The assay can be described thus: Antifungal activity against Rhizopus oryzae infected in BALB/c mouse pulmonary mucormycosis model assessed as decrease in fungal burden at 80 mg/kg/day, ip by RT-qPCR analysis. The method, boiled down:
(§1)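 Female BALB/c mice (18–22 g) were immunosuppressed with cyclophosphamide 75 mg/kg i.p. and cortisone acetate 300 mg/kg s.c., then infected intranasally with ~3,500 R. oryzae spores. Colistimethate 40 mg/kg i.p. was given every 12 h for 5 days, starting 3 h post-infection; controls got saline. Groups of 10, run three times. Mortality was followed twice daily for 10 days; lung fungal burden by qPCR of rRNA gene, duplicate.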
(In general: In qPCR the cycle at which signal appears reflects the starting amount.)

For assay [3], the system named is Rhizopus arrhizus. The assay can be described thus: Antifungal activity against Rhizopus oryzae infected in BALB/c mouse pulmonary mucormycosis model assessed as decrease in fungal burden at 5 mg/kg/day, itn by RT-qPCR analysis. The method, boiled down: (§2)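 Female BALB/c mice were immunosuppressed with cyclophosphamide and cortisone acetate and infected intranasally with ~3,500 R. oryzae spores. As prophylaxis, intranasal colistimethate 2.5 mg/kg was given every 12 h for 5 days, starting 1 day before infection; on infection day it was given 3 h after spores. Groups of 10, run three times. Survival was followed over 10 days; lung burden by rRNA-gene qPCR.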

Assay [4] deals with Rhizopus arrhizus. The assay can be described thus: Antimicrobial activity against Rhizopus oryzae infected in BALB/c mouse pulmonary mucormycosis model assessed as effect on fungus-induced mortality rate at 80 mg/kg/day, ip after 10 days. A digest of the protocol: as §1
For assay [5], the system named is Rhizopus arrhizus. The assay can be described thus: Antimicrobial activity against Rhizopus oryzae infected in BALB/c mouse pulmonary mucormycosis model assessed as increase in survival rate at 5 mg/kg/day, itn after 10 days. A digest of the protocol:
as §2

Active and inactive are the calls of the source. The rule behind the calls is not given here.

As for `C[C@@H]1[C@H](O)[C@@H](C)/C=C/C=C/C=C/C=C/C=C/C=C/C=C/[C@H](O[C@@H]2O[C@H](C)[C@@H](O)[C@H](N)[C@@H]2O)C[C@@H]2O[C@](O)(C[C@@H](O)C[C@@H](O)[C@H](O)CC[C@@H](O)C[C@@H](O)CC(=O)O[C@H]1C)C[C@H](O)[C@H]2C(=O)O`, in the assay with Rhizopus arrhizus [1], the result was Active.

Consider COLISTIMETHATE, for which the inhibition entry in the assay with Rhizopus arrhizus [2] was “inactive”. Also, in the assay with Rhizopus arrhizus [3], the inhibition result was “Active”. Moreover, the outcome in the assay with Rhizopus arrhizus [4] was inactive. Besides, the survival in the assay on Rhizopus arrhizus [5] was determined as 61%.
